The source made the active and inactive calls.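 How the source made its calls, unless noted: active means viability at or under a set limit in both replicates, limit being median viability minus 3 SD (cut at about 48% in these data, passing the limit was not always enough); inconclusive means at or under the limit in just one replicate; inactive means at or above the limit in both replicates.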
Legend:
[1] = Her2 expression decrease, cell viability multiplex – SKBR3 breast tumor cells, AlphaScreen, ATP viability, primary screen (AID 461;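 active means Her2 level under about 52% in both replicate screens, with viability over 70% of control, limit read from the data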;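 on Her2 level: lower value means less Her2 protein in the cells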;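 on viability: percent of carrier control wells set as 100% viability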); settings: SKBR3 Her2 protein level, 18-24 h, measured here: SKBR3 viability, ATP luminescence, at 10 µM
[2] = target: Receptor tyrosine-protein kinase erbB-2 (Homo sapiens) (UniProt P04626); test: as above; settings: 18-24 h, at 10 µM, stronger effect = lower value
Sequence of Receptor tyrosine-protein kinase erbB-2 (Homo sapiens) (P04626 whole entry, looked up): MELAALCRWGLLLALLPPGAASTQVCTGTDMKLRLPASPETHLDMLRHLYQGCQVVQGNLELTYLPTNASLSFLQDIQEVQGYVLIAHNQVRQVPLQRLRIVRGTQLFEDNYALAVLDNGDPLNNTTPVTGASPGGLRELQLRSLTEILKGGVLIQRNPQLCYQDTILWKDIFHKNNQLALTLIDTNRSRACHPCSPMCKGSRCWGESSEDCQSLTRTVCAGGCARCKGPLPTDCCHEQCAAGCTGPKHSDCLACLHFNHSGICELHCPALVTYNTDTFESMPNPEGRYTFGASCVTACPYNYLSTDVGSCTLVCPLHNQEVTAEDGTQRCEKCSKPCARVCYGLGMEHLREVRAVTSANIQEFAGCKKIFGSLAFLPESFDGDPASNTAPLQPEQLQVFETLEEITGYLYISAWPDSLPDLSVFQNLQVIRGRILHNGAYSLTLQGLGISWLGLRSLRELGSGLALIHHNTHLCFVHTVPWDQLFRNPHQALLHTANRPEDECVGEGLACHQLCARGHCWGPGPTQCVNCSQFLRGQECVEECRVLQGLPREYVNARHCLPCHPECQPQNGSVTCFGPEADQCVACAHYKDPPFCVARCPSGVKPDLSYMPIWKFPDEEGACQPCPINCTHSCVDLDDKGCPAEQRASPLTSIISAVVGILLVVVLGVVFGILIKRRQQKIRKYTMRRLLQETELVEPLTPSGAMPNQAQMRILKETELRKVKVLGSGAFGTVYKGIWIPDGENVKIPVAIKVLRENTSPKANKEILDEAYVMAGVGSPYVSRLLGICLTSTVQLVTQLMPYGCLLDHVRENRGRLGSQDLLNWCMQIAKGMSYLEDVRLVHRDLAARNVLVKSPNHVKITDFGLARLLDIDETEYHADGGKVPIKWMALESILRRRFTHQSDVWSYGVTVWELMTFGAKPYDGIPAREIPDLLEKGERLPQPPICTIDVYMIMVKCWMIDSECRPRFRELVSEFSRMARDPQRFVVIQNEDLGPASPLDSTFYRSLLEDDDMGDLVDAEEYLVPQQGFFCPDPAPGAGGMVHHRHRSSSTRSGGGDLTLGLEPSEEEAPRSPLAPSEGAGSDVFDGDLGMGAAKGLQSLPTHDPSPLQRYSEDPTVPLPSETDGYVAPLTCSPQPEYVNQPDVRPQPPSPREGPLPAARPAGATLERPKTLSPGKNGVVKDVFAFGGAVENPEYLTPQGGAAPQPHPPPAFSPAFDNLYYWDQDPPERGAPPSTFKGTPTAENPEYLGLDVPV

[3] = reduced viability of SK-BR-3 breast cancer cells – cell-based, 24 h, human, pilot screen (AID 572;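 active means viability at or below 10% of carrier control in both of two separate runs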;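 further: compound exposure lasted between 18 and 24 h rather than exactly 24 h; 100% = carrier-treated control wells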); settings: SK-BR-3 viability, CellTiter-Glo luminescence, at 10 µM, stronger effect = lower value
[4] = HUVEC growth inhibition – cell-based, human, primary screen (AID 575;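 active means viability at or below 30% in both replicate assays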;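 further: 100% = median of untreated cell wells with 0.1% DMSO on each plate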); settings: HUVEC proliferation, CellTiter-Glo luminescence, 72 h; at 10 µM; stronger effect = lower value
How it was run: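 Test system: primary human umbilical vein endothelial cells; medium: endothelial basal medium with 2% FBS plus growth supplements; dosing: 10 µM compound only; times: 72 h treatment at 37 °C; signal: CTG luminescence; read-out: % viability relative to median vehicle-well signal on each plate; control set: vehicle and MePR control wells; plate: 384-well, collagen-coated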

[5] = H69AR cell proliferation blockers – human, duplicate replicates, primary screen (AID 580); settings: H69AR lung tumor cells viability, ATP luminescence, 72 h; at 10 µM; stronger effect = lower value;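 further: 100% = mean luminescence of untreated wells and 0% = no signal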
[6] = MRP1 drug-resistance reversers in H69AR cells – cell-based, doxorubicin co-treatment, pilot screen (AID 601;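 active means viability loss from added drug above about 55%, and viability with drug at most 40%, in both replicates, limit read from the data, passing the limit was not always enough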); settings: CellTiter-Glo, 72 h, at 10 µM; for differential viability (reversal): stronger effect = higher value
[7] = yeast transport mutant growth inhibition pilot in 384-well plates, post-Golgi transport modulator project (AID 636; in the data active means inhibition above about 31%); settings: absorbance 615 nm, about 18 h, stronger effect = higher value
[8] = growth suppression of yeast trafficking mutant, preliminary HTS, modulators of trafficking downstream of Golgi apparatus project, 1536-format plate, OD 615 nm (AID 637; in the data active means inhibition above about 30%); settings: yeast transport mutant growth, absorbance 615 nm, 18 h; stronger effect = higher value
[9] = H69AR cells + 2 uM doxorubicin, measured here: viability with 2 uM doxorubicin, stronger effect = lower value
[10] = H69AR cells, compound alone cytotoxicity

Row | SMILES | viability [1] | Her2 level [2] | viability [3] | viability [4] | viability [5] | differential viability (reversal) ([6]; H69AR cells + 2 uM doxorubicin) | viability [6, 9] | viability [6, 10] | inhibition [7] | inhibition [8]
1 | CC1CN(C(=O)CSc2nnc(-c3ccncc3)n2-c2ccccc2)CC(C)O1 (stereo not given) | 101% | 112% (inactive) | 101% (inactive) | 103% (inactive) | 97.6% (inactive) | -5% (inactive) | 103% | 97.6% | -1.08% (inactive) | 0.32% (inactive)
2 | O=C1OCCC1Sc1ncnc2sc3c(c12)CCC3 (stereo not given) | 95.5% | 84.5% (inactive) | 95.5% (inactive) | 97.6% (inactive) | 104% (inactive) | 11.8% (inactive) | 91.9% | 104% | -4.67% (inactive) | -0.32% (inactive)
3 | CCc1nnc(NC(=O)CSc2nnc(-c3ccc(OC)cc3)n2C)s1 | 87% | 94% (inactive) | 87% (inactive) | 89.3% (inactive) | 104% (inactive) | 5.08% (inactive) | 98.6% | 104% | -2.8% (inactive) | 1.8% (inactive)
4 | [N-]=[N+]=CC(=O)CC(c1ccccc1)N1C(=O)c2ccccc2C1=O (stereo not given) | 93.5% | 106% (inactive) | 93.5% (inactive) | 97.8% (inactive) | 103% (inactive) | 5.81% (inactive) | 97% | 103% | -0.91% (inactive) | -4.29% (inactive)
5 | CCCOc1cccc(C2/C(=C(/O)c3ccccc3)C(=O)C(=O)N2CCN(C)C)c1 (stereo not given) | 108% | 93% (inactive) | 108% (inactive) | 99.5% (inactive) | 91.6% (inactive) | 2.56% (inactive) | 89.1% | 91.6% | -6.62% (inactive) | 1.75% (inactive)
6 | O=C(NCc1cccnc1)c1ccc(=O)oc1 | 89.5% | 90% (inactive) | 89.5% (inactive) | 106% (inactive) | 83.4% (inactive) | -4.97% (inactive) | 88.3% | 83.4% | -5.81% (inactive) | -5.33% (inactive)
7 | Cc1ccc(F)cc1NC(=O)Cc1nn(C)c(=O)c2ccccc12 | 96.5% | 74.5% (inactive) | 96.5% (inactive) | 74.1% (inactive) | 93.4% (inactive) | 15.8% (inactive) | 77.6% | 93.4% | -0.66% (inactive) | -0.16% (inactive)
8 | CCCCn1c(SCC(=O)c2ccc3c(c2)OCCO3)nnc1-c1ccco1 | 94.5% | 104% (inactive) | 94.5% (inactive) | 81.8% (inactive) | 95% (inactive) | 1.53% (inactive) | 93.4% | 95% | 1.73% (inactive) | 16.1% (inactive)
9 | O=C(Nc1ccccc1N1CCOCC1)c1ccc2ccccc2n1 | 90% | 83.5% (inactive) | 90% (inactive) | 67.4% (inactive) | 79.4% (inactive) | -12.4% (inactive) | 91.9% | 79.4% | -4.74% (inactive) | -2% (inactive)
10 | CC(C)(C)c1cc(C(=S)N2CCN(CCO)CC2)cc(C(C)(C)C)c1O | 123% | 86% (inactive) | 123% (inactive) | 94.7% (inactive) | 96.2% (inactive) | 17.4% (inactive) | 78.8% | 96.2% | -6.13% (inactive) | 2.42% (inactive)
11 | O=C(Nc1cccc2ccccc12)N1CCOCC1 | 119% | 103% (inactive) | 119% (inactive) | 85.9% (inactive) | 90.5% (inactive) | -8.41% (inactive) | 98.9% | 90.5% | -2.95% (inactive) | 11.3% (inactive)
12 | COc1ccc(S(=O)(=O)n2nc(OC(=O)c3ccc(C)cc3)cc2N)cc1 | 92.5% | 72% (inactive) | 92.5% (inactive) | 91.6% (inactive) | 97.7% (inactive) | -7.45% (inactive) | 105% | 97.7% | -4.47% (inactive) | -5.67% (inactive)
13 | O=C(O)C1C2C=CC(O2)C1C(=O)NCc1ccc(Cl)cc1 (stereo not given) | 107% | 94.5% (inactive) | 107% (inactive) | 105% (inactive) | 104% (inactive) | 7.33% (inactive) | 96.6% | 104% | -5.87% (inactive) | 2.58% (inactive)
14 | O=C(O)Cn1cc2c(n1)CCCC2 | 96% | 98% (inactive) | 96% (inactive) | 93.9% (inactive) | 98% (inactive) | 3.98% (inactive) | 94% | 98% | -2% (inactive) | 5.41% (inactive)
15 | Cc1[nH]n2c(=O)cc(Cc3ccccc3)nc2c1C#N | 97.5% | 80% (inactive) | 97.5% (inactive) | 97.1% (inactive) | 81.5% (inactive) | -10.1% (inactive) | 91.6% | 81.5% | -2.89% (inactive) | -1.45% (inactive)
16 | COc1ccc(OC)c(-c2nnc(SCC(=O)NC3CCCCC3)o2)c1 | 93.5% | 99.5% (inactive) | 93.5% (inactive) | 96.2% (inactive) | 98.5% (inactive) | 6.21% (inactive) | 92.2% | 98.5% | 0% (inactive) | -13.4% (inactive)

Row | SMILES | viability [1] | Her2 level [2] | viability [3] | viability [4] | viability [5] | differential viability (reversal) ([6]; H69AR cells + 2 uM doxorubicin) | viability [6, 9] | viability [6, 10] | inhibition [7] | inhibition [8]
17 | Cc1cc(C)c2nc(N)sc2c1 | 95.5% | 108% (inactive) | 95.5% (inactive) | 105% (inactive) | 103% (inactive) | 16.9% (inactive) | 85.8% | 103% | -6.62% (inactive) | -3.33% (inactive)
18 | O=C(Nc1ccc(OC(=O)c2ccco2)cc1)c1ccco1 | 96.5% | 99.5% (inactive) | 96.5% (inactive) | 103% (inactive) | 85.3% (inactive) | -10.4% (inactive) | 95.7% | 85.3% | -5.73% (inactive) | -10.5% (inactive)
19 | CSC1=C(C#N)C(c2ccc(Cl)cc2)C2=C(CC(C)(C)CC2=O)N1 (stereo not given) | 102% | 95% (inactive) | 102% (inactive) | 72.1% (inactive) | 66% (inactive) | 32.4% (inactive) | 33.6% | 66% | -3.92% (inactive) | -1.48% (inactive)
20 | CCOC(=O)CSc1nc(C)c(C(=O)OCC)s1 | 89% | 93.5% (inactive) | 89% (inactive) | 105% (inactive) | 101% (inactive) | 3.4% (inactive) | 97.8% | 101% | 0.92% (inactive) | -4.68% (inactive)
21 | Cc1cc(C)n(-c2cc(N3CCOCC3)nc(-c3ccccc3)n2)n1 | 85% | 104% (inactive) | 85% (inactive) | 75.7% (inactive) | 73.6% (inactive) | -7.4% (inactive) | 81% | 73.6% | -5.79% (inactive) | 4.17% (inactive)
22 | Cn1nc(C(=O)NC2CCCCCC2)ccc1=O | 126% | 104% (inactive) | 126% (inactive) | 101% (inactive) | 111% (inactive) | 19.2% (inactive) | 92% | 111% | -2.6% (inactive) | -0.79% (inactive)
23 | Cc1nn(-c2ccccc2)c(C)c1/C=N/O | 106% | 104% (inactive) | 106% (inactive) | 100% (inactive) | 96.5% (inactive) | 11.4% (inactive) | 85.1% | 96.5% | -4.73% (inactive) | 3.93% (inactive)
24 | CC1CCCCC1NC(=O)C1CCN(C(=O)NC2CCCCC2)CC1 (stereo not given) | 94.5% | 108% (inactive) | 94.5% (inactive) | 90.8% (inactive) | 102% (inactive) | 6.41% (inactive) | 95.3% | 102% | -0.78% (inactive) | 0.17% (inactive)
25 | CCOC(=O)c1cc2sccc2n1CC(=O)Nc1ccc(OC)cc1OC | 90% | 86.5% (inactive) | 90% (inactive) | 75.4% (inactive) | 82% (inactive) | -7.66% (inactive) | 89.6% | 82% | -1.97% (inactive) | -3.82% (inactive)
26 | Cc1cccc(OCCCc2c(C)n[nH]c2C)c1 | 102% | 118% (inactive) | 102% (inactive) | 121% (inactive) | 98.7% (inactive) | 20.4% (inactive) | 78.4% | 98.7% | 5.32% (inactive) | -8% (inactive)
27 | Cc1ccc(CNC(=O)C2CCN(S(=O)(=O)c3c(C)noc3C)CC2)cc1 | 100% | 102% (inactive) | 100% (inactive) | 106% (inactive) | 104% (inactive) | 6.84% (inactive) | 97.4% | 104% | -0.53% (inactive) | -4.44% (inactive)
28 | O=C(CSc1nnc(-c2cccnc2)o1)OC1CCCCC1 | 110% | 110% (inactive) | 110% (inactive) | 95.8% (inactive) | 101% (inactive) | 13.2% (inactive) | 87.9% | 101% | -7.87% (inactive) | 0.48% (inactive)
29 | COc1ccc2c(c1)C(C)=CC(C)(C)N2C(=O)C(C)N1C(=O)c2ccccc2C1=O (stereo not given) | 109% | 104% (inactive) | 109% (inactive) | 81.6% (inactive) | 85.7% (inactive) | -1.3% (inactive) | 87% | 85.7% | -5.71% (inactive) | -3.33% (inactive)
30 | CCC(C(=O)OCC(=O)Nc1c(C)n(C)n(-c2ccccc2)c1=O)c1ccccc1 (stereo not given) | 109% | 83% (inactive) | 109% (inactive) | 117% (inactive) | 87.7% (inactive) | 6.61% (inactive) | 81.1% | 87.7% | -4.66% (inactive) | -4.76% (inactive)
31 | Cc1ccccc1OCCN1C(=O)NC2(CCc3ccccc32)C1=O (stereo not given) | 94.5% | 83.5% (inactive) | 94.5% (inactive) | 92.9% (inactive) | 82.7% (inactive) | 0.01% (inactive) | 82.7% | 82.7% | -6.62% (inactive) | 0% (inactive)
32 | COC(=O)Nc1nc2c(C)cccc2s1 | 114% | 88% (inactive) | 114% (inactive) | 56.1% (inactive) | 85.4% (inactive) | 11.9% (inactive) | 73.5% | 85.4% | 1.18% (inactive) | 8.33% (inactive)
